Measurements taken from ChEMBL document CHEMBL5344414, “Maleimide constrained BAD BH3 domain peptides as BCL-xL Inhibitors: A versatile approach to rapidly identify sites compatible with peptide constraining” (Bioorg Med Chem Lett, 2023).
Calls of active or inactive are those of the source. No cut-off for these calls is given here. Where a SMILES comes first, the peptide text is derived from it.

Assays:
[1] = target: Induced myeloid leukemia cell differentiation protein Mcl-1/BH3-interacting domain death agonist (Homo sapiens) (UniProt Q07820+P55957); test: Inhibition of BID/MCL-1 interaction (unknown origin) by fluorescence anisotropy competition assay; format: protein assay
Induced myeloid leukemia cell differentiation protein Mcl-1/BH3-interacting domain death agonist (Homo sapiens), sequence (P55957 whole entry, looked up, the tested form may be a part): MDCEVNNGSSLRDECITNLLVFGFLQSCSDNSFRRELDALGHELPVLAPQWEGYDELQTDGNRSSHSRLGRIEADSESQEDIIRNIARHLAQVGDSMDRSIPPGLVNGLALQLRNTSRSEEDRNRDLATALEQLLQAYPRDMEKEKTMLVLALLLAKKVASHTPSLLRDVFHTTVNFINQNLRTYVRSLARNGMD
Induced myeloid leukemia cell differentiation protein Mcl-1/BH3-interacting domain death agonist (Homo sapiens), sequence (Q07820 whole entry, looked up, the tested form may be a part): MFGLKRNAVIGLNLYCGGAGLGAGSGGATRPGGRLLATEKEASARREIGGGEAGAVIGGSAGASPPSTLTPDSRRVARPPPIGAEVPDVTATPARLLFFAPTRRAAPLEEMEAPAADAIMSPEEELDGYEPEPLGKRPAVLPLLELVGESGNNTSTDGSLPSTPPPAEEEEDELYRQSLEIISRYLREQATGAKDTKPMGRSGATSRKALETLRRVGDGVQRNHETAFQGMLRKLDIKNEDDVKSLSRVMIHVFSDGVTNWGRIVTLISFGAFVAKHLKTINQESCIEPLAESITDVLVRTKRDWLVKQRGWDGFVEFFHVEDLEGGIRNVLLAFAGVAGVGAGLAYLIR

BCL2L1/BAD = BCL2L1/BAD (Homo sapiens, UniProt Q07817); test: Inhibition of BAD/His-SUMO tagged BCL-XL (1 to 209 residues; missing 27 to 82 residues) (unknown origin) overexpressed in Escherichia coli BL21 protein-protein interaction by fluorescence anisotropy competition assay
BCL2L1/BAD, sequence (Q92934 whole entry, the tested form may be a part): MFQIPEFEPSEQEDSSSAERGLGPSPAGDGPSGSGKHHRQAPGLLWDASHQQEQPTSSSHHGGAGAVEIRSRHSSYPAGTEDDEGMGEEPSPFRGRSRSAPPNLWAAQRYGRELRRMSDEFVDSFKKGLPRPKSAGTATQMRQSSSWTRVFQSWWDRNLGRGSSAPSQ
BCL2L1/BAD, sequence (Q07817 whole entry, the tested form may be a part): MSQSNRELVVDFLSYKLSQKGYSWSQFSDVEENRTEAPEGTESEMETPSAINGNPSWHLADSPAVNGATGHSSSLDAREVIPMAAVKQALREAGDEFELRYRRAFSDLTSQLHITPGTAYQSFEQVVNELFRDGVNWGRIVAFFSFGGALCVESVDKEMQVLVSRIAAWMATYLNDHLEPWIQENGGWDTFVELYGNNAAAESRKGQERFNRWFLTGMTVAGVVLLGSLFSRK
In short: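 Final conditions: 200 nM BCL-xL, 50 nM tracer, 20 mM Tris, 150 mM NaCl, pH 7.6, 20 °C, with peptide titrated. Tracer Kd for BCL-xL was determined beforehand by direct titration (6 nM-125 μM protein).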

Compound | inhibition [1] | IC50 (BCL2L1/BAD) [µM]
CSCC[C@H](NC(=O)[C@H](CCCNC(=N)N)NC(=O)[C@H](CCCNC(=N)N)NC(=O)[C@H](CC(C)C)NC(=O)[C@H](CCC(=O)O)NC(=O)[C@H](CCCNC(=N)N)NC(=O)CNC(=O)[C@H](Cc1ccc(O)cc1)NC(=O)[C@H](CCCNC(=N)N)NC(C)=O)C(=O)N[C@@H](CO)C(=O)N[C@@H](CC(=O)O)C(=O)N[C@@H](CCC(=O)O)C(=O)N[C@@H](Cc1ccccc1)C(=O)N[C@H](C(=O)N[C@@H](CC(=O)O)C(=O)N[C@@H](CO)C(=O)N[C@@H](Cc1ccccc1)C(=O)N[C@@H](CCCCN)C(=O)N[C@@H](CCCCN)C(N)=O)C(C)C (Ac-RYGRELRRMSDEFVDSFKK-NH2) | inactive | 3.6
CSCC[C@H](NC(=O)[C@H](CS)NC(=O)[C@H](CCCNC(=N)N)NC(=O)[C@H](CC(C)C)NC(=O)[C@H](CCC(=O)O)NC(=O)[C@H](CCCNC(=N)N)NC(=O)CNC(=O)[C@H](Cc1ccc(O)cc1)NC(=O)[C@H](CCCNC(=N)N)NC(C)=O)C(=O)N[C@@H](CO)C(=O)N[C@@H](CC(=O)O)C(=O)N[C@@H](CS)C(=O)N[C@@H](Cc1ccccc1)C(=O)N[C@H](C(=O)N[C@@H](CC(=O)O)C(=O)N[C@@H](CO)C(=O)N[C@@H](Cc1ccccc1)C(=O)N[C@@H](CCCCN)C(=O)N[C@@H](CCCCN)C(N)=O)C(C)C (Ac-RYGRELRCMSDCFVDSFKK-NH2) | inactive | 6.9
CSCC[C@@H]1NC(=O)[C@@H](NC(=O)[C@H](CCCNC(=N)N)NC(=O)[C@H](CC(C)C)NC(=O)[C@H](CCC(=O)O)NC(=O)[C@H](CCCNC(=N)N)NC(=O)CNC(=O)[C@H](Cc2ccc(O)cc2)NC(=O)[C@H](CCCNC(=N)N)NC(C)=O)CS2=S(C[C@@H](C(=O)N[C@@H](Cc3ccccc3)C(=O)N[C@H](C(=O)N[C@@H](CC(=O)O)C(=O)N[C@@H](CO)C(=O)N[C@@H](Cc3ccccc3)C(=O)N[C@@H](CCCCN)C(=O)N[C@@H](CCCCN)C(N)=O)C(C)C)NC(=O)[C@H](CC(=O)O)NC(=O)[C@H](CO)NC1=O)C(=O)NC2=O (stereo partly specified) | inactive | 2.4
